# Laboratory results reported in ChEMBL document CHEMBL4014335, “Activation of Phenyl 4-(2-Oxo-3-alkylimidazolidin-1-yl)benzenesulfonates Prodrugs by CYP1A1 as New Antimitotics Targeting Breast Cancer Cells” (J Med Chem, 2017).
# The source made the active and inactive calls. The calls are words filed in the database; no cut-off is given here.
# Legend:
# Homo sapiens [1] = organism: Homo sapiens; test: Destabilization of microtubule network in human MDA-MB-231 cells at 8 nM after 24 hrs by fluorescence microscopic analysis; format: cell-based
# MCF7 [2] = test: Cell cycle arrest in human MCF7 cells assessed as accumulation at subG1 phase at 8 nM after 24 hrs by DAPI-staining based FACS analysis (reference value: 1.4%); format: functional
# MDA-MB-468 [3] = test: Cell cycle arrest in human MDA-MB-468 cells assessed as accumulation at G2/M phase at 8 nM after 24 hrs by DAPI-staining based FACS analysis (reference value: 19.5%); format: functional
# MDA-MB-468 [4] = test: Cell cycle arrest in human MDA-MB-468 cells assessed as accumulation at G0/G1 phase at 8 nM after 24 hrs by DAPI-staining based FACS analysis (reference value: 63.3%); format: functional
# MDA-MB-468 [5] = test: Cell cycle arrest in human MDA-MB-468 cells assessed as accumulation at subG1 phase at 8 nM after 24 hrs by DAPI-staining based FACS analysis (reference value: 0.2%); format: functional
# MDA-MB-468 [6] = test: Cell cycle arrest in human MDA-MB-468 cells assessed as accumulation at S phase at 8 nM after 24 hrs by DAPI-staining based FACS analysis (reference value: 17%); format: functional
# MCF7 [7] = test: Cell cycle arrest in human MCF7 cells assessed as accumulation at G0/G1 phase at 8 nM after 24 hrs by DAPI-staining based FACS analysis (reference value: 65.5%); format: functional
# MDA-MB-231 [8] = test: Cell cycle arrest in human MDA-MB-231 cells assessed as accumulation at subG1 phase at 50 nM after 24 hrs by DAPI-staining based FACS analysis (reference value: 4.1%); format: functional
# Cytochrome P450 1A1 [9] = biological target: T1, Cytochrome P450 1A1 (Homo sapiens, UniProt P04798); test: Prodrug activation assessed as time required for human supersomes CYP1A1-mediated 3,4,5-trimethoxyphenyl 4-(2-oxoimidazolidin-1-yl)benzenesulfonate formation after 4 hrs by HPLC-MS analysis; format: ADME; conditions: recombinant enzyme
# T1 sequence (P04798 whole entry): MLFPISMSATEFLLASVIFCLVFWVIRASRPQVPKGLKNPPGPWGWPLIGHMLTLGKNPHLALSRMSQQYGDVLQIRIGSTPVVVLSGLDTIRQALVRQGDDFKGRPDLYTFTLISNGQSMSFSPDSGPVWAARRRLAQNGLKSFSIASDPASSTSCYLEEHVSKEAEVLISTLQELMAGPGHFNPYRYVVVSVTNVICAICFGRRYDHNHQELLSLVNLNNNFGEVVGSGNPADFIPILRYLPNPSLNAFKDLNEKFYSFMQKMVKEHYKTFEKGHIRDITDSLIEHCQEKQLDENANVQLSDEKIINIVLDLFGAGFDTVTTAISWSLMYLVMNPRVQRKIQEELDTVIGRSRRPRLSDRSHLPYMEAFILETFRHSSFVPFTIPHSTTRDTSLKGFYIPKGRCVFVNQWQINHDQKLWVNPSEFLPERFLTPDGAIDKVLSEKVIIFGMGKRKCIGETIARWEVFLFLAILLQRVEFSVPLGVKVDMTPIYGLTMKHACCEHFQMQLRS
# Homo sapiens [10] = organism: Homo sapiens; test: Destabilization of microtubule network in human MDA-MB-231 cells at 50 nM after 24 hrs by fluorescence microscopic analysis; format: cell-based
# MDA-MB-231 [11] = test: Cell cycle arrest in human MDA-MB-231 cells assessed as accumulation at G2/M phase at 50 nM after 24 hrs by DAPI-staining based FACS analysis (reference value: 15.5%); format: functional
# Cytochrome P450 1A1 [12] = biological target: T1, Cytochrome P450 1A1; test: Prodrug activation assessed as human supersomes CYP1A1-mediated 3,4,5-trimethoxyphenyl 4-(2-oxoimidazolidin-1-yl)benzenesulfonate formation after 4 hrs by HPLC-MS analysis; format: ADME; conditions: recombinant enzyme
# Cytochrome P450 1B1 = biological target: T2, Cytochrome P450 1B1 (Homo sapiens, UniProt Q16678); test: Prodrug activation assessed as human supersomes CYP1B1-mediated 3,4,5-trimethoxyphenyl 4-(2-oxoimidazolidin-1-yl)benzenesulfonate formation after 4 hrs by HPLC-MS analysis; format: ADME; conditions: recombinant enzyme
# T2 sequence (Q16678 whole entry): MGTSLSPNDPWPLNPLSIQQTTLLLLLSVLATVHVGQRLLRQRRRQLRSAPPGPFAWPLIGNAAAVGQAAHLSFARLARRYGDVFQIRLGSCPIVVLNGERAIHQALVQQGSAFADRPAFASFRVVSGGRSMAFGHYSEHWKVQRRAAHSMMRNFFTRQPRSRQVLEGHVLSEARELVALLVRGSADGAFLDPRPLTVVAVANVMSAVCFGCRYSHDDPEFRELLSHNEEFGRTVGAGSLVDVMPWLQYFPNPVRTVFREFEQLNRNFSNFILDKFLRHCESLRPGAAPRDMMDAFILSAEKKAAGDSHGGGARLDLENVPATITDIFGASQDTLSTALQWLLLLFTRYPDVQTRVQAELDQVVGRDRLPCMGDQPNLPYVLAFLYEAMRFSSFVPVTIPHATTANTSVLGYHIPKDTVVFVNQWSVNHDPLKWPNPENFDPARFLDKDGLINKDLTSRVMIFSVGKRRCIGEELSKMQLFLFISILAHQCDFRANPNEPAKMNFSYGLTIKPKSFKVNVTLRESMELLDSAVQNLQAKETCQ
# MDA-MB-468 [13] = test: Cell cycle arrest in human MDA-MB-468 cells assessed as accumulation at G2/M phase at 50 nM after 24 hrs by DAPI-staining based FACS analysis (reference value: 19.5%); format: functional
# Chorioallantoic membrane = test: Toxicity in chicken chorioallantoic membrane implanted with CYP1A1 transfected human HT1080 cells at 1 ug/egg, iv administered on day 11 post implantation measured on day 17; format: organism-based, Gallus gallus; conditions: in vivo
# How it was run: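 Fertilized chicken eggs bearing CYP1A1-transfected HT-1080 tumors on the CAM. On day 11, drug (40 mM DMSO stock) diluted in cremophor/EtOH/PBS 6.25/6.25/87.5, final DMSO < 0.5%. Given iv in 100 µL to 10–12 eggs per group. Embryos killed on day 17, tumor wet weight recorded, deaths and toxicity signs scored. Two independent experiments, 20–24 eggs in total.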
# MDA-MB-231 [14] = test: Cell cycle arrest in human MDA-MB-231 cells assessed as accumulation at G0/G1 phase at 50 nM after 24 hrs by DAPI-staining based FACS analysis (reference value: 70.7%); format: functional
# MCF7 [15] = test: Cell cycle arrest in human MCF7 cells assessed as accumulation at G0/G1 phase at 50 nM after 24 hrs by DAPI-staining based FACS analysis (reference value: 65.5%); format: functional
# MDA-MB-231 [16] = test: Antiproliferative activity against ER/PR/HER2 deficient human MDA-MB-231 cells after 72 hrs in presence of phenol red by SRB assay; format: functional, cell-based
# How it was run: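 SRB antiproliferative assay (modified NCI protocol). Cells seeded per well (SK-BR-3, MDA-MB-231, T47D, HT-1080, HT-1080 CYP1A1 and empty-vector: 3.0 x 10^3; MDA-MB-468: 5.0 x 10^3; MCF7: 7.5 x 10^3), preincubated 24 h. DMSO-solubilized drug added at 0.75 to 1.0 x 10^5 nM, then 72 h. Fixed with cold 10% TCA, stained with 0.1% sulforhodamine B, absorbance read at 530-565 nm. At least two experiments, triplicate cultures.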
SMILES,Activity (Homo sapiens [1]),Activity (MCF7 [2]),Activity (MDA-MB-468 [3]),Activity (MDA-MB-468 [4]),Activity (MDA-MB-468 [5]),Activity (MDA-MB-468 [6]),Activity (MCF7 [7]),Activity (MDA-MB-231 [8]),Time (Cytochrome P450 1A1 [9]),Activity (Homo sapiens [10]),Activity (MDA-MB-231 [11]),Drug metabolism (Cytochrome P450 1A1 [12]),Drug metabolism (Cytochrome P450 1B1),Activity (MDA-MB-468 [13]),Activity (Chorioallantoic membrane),Activity (MDA-MB-231 [14]),Activity (MCF7 [15]),Activity (MDA-MB-231 [16])
COc1cc(OS(=O)(=O)c2ccc(N3CCNC3=O)cc2)cc(OC)c1OC,inactive,35.6%,74.4%,10.6%,1.7%,13.3%,9.6%,,,,,,,,,,,
CCCCN1CCN(c2ccc(S(=O)(=O)Oc3cc(OC)c(OC)c(OC)c3)cc2)C1=O,,,,,,,,2.1%,30 min,inactive,15.6%,Metabolite_Detected,Metabolite_Notdetected,70.5%,Non-Toxic,73%,3.7%,inactive
